Experimental data published in ChEMBL document CHEMBL1128497, “Synthesis and in vitro and in vivo antitumor activity of a series of trans platinum antitumor complexes” (J Med Chem, 1995).
pIC50: −log10 of the molar value. Several values for one entry are separate records, joined by “and”; a condition that tells them apart may be missing. Identical values can stand only once.

Assays:
[1] = system: 41M; assay: In vitro antitumor activity against 41McisR cell line.; assay type: functional, cell-based, Homo sapiens
Procedure, shortened: (§1)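 Human ovarian carcinoma monolayers were grown in DMEM with 10% FCS, insulin and hydrocortisone under 10% CO2. Cells were seeded at 5 × 10^3–1 × 10^4 per well and left to attach overnight. Drugs were freshly dissolved in 0.9% saline (1 mM or 500 μM stocks) and added to quadruplicate wells for 96 h. Cell mass was read by SRB staining. IC50 values are means of at least two experiments.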

[2] = In vivo antitumor activity by i.p. administration against murine ADJ/PC6 (sc) plasmacytoma.; assay type: ADME, organism-based; settings: mouse, ip
[3] = system: 41M; assay: In vitro antitumor activity against 41M cell line.; assay type: functional, cell-based, Homo sapiens; procedure, shortened: as §1
[4] = system: SK-OV-3; assay: In vitro antitumor activity against SK-OV-3 cell line.; assay type: functional, cell-based, Homo sapiens; procedure, shortened: as §1
[5] = system: CH1; assay: In vitro antitumor activity against CH1cisR cell line.; assay type: functional, cell-based, Homo sapiens; procedure, shortened: as §1
[6] = system: Mus musculus; assay: In Vivo Antitumor activity by ip administration against Murine ADJ/PC6 (sc) Plasmacytoma in mice; assay type: functional, organism-based; settings: Plasma
Procedure, shortened: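 ADJ/PC6 plasmacytoma (or its cisplatin-resistant subline) was implanted sc as 1 mm3 fragments. On day 20 mice received a single ip injection of drug as a sonicated suspension in arachis oil, at halving doses. Ten days later tumors were dissected and weighed against controls. […] Therapeutic index is MTD/ED90, alongside LD50.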

[7] = system: CH1; assay: In vitro antitumor activity against CH1 cell line.; assay type: functional, cell-based, Homo sapiens; procedure, shortened: as §1
[8] = system: A2780; assay: In vitro antitumor activity against A2780cisR cell line.; assay type: functional, cell-based, Homo sapiens; procedure, shortened: as §1
[9] = system: A2780; assay: In vitro antitumor activity against A2780 cell line.; assay type: functional, cell-based, Homo sapiens; procedure, shortened: as §1
[10] = system: A2780; assay: Resistant factor determined between IC50 of resistant line to that of parental A2780 cell line; assay type: functional, cell-based; settings: Homo sapiens
Procedure, shortened: (§2)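 Resistance factor is the IC50 in the cisplatin-resistant subline divided by the IC50 in its parent line. IC50s came from a 96 h SRB cytotoxicity assay run in quadruplicate wells.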

[11] = system: 41M; assay: Resistant factor was determined between IC50 of cisplatin-resistant human tumor cell lines to that of […] cell line; assay type: functional, cell-based; procedure, shortened: as §2
[12] = system: CH1; assay: Resistant factor, determined between IC50 of resistant line to that of CHcisR cell line; assay type: functional, cell-based; settings: Homo sapiens; CH1cisR; procedure, shortened: as §2
[13] = system: Mus musculus; assay: Ability to inhibit Antitumor activity against PXN/109T/C Human Ovarian Cracinoma xenograft in mice at dose 4 mg/kg by ip administration; assay type: functional, organism-based; set-up: dose 4 mg/kg
Procedure, shortened: (§3)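 Human ovarian carcinoma xenografts were grown subcutaneously in female Balb C nude mice. Tumors were measured weekly until they doubled their starting volume. Growth delay is the difference in doubling time between treated and control tumors.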

[14] = system: Mus musculus; assay: Ability to inhibit Antitumor activity against PXN/109T/CC Human Ovarian Cracinoma xenograft in mice at dose 50 mg/kg by ip administration; assay type: functional, organism-based; set-up: dose 50 mg/kg; procedure, shortened: as §3

In the case of “AMMONIO(DICHLORO)PLATINUM(CYCLOHEXYL)AMMONIUM [listing 1 of 2 here]”, the pIC50 [1] was 6.55 and 5.82, the LD50 [2] was 17.5 mg/kg and 35 mg/kg and the pIC50 [3] was 6.59 and 5.77. The pIC50 [4] was 5.68 and 5.14 and the pIC50 [5] was 6.42 and 5.48.
“AMMONIO(DICHLORO)PLATINUM(CYCLOHEXYL)AMMONIUM [listing 2 of 2 here]” gave an ED90 [6] of 1.4 mg/kg.
“AMMONIO(DICHLORO)[DI(METHYLCARBONYLOXY)]PLATINUM(CYCLOHEXYL)AMMONIUM [listing 1 of 2 here]” gave a pIC50 [7] of 5.96, a pIC50 [1] of 5.92 and an LD50 [2] of 35 mg/kg. For the same substance, the pIC50 [8] was 5.52, the pIC50 [3] was 5.89 and the pIC50 [4] was 5.32. The pIC50 [5] was 5.82 and the pIC50 [9] was 6.52.
Work on “AMMONIO(DICHLORO)[DI(METHYLCARBONYLOXY)]PLATINUM(CYCLOHEXYL)AMMONIUM [listing 2 of 2 here]” yielded an RF [10] of 10, an RF [11] of 0.9 and an RF [12] of 1.4.
CISPLATIN gave an ED90 [6] of 1.6 mg/kg.
Substance TRANSPLATIN has a pIC50 [7] of 4.52, a pIC50 [1] of 4.15 and an LD50 [2] of 32 mg/kg. The pIC50 [8] was 3.59, the pIC50 [3] was 4.24 and the pIC50 [4] was 3.59. The pIC50 [5] was 4.16 and the pIC50 [9] was 4.49.
For “Trans-Amminedichloro hexylamine platinium (II)”, the RF [10] was 2.1, the RF [11] was 0.9 and the RF [12] was 1.1.
“Trans-Amminedichloro(cycloheptylamine)platinium (II)” showed an RF [10] of 3.4, an RF [11] of 0.7 and an RF [12] of 1.1.
In the case of “trans-(1-Aminoadamantane)Amminedichloro-platinium (II)”, the RF [10] was 3.6, the RF [11] was 2.4 and the RF [12] was 2.
“trans-Amminedibromo (cyclohexylamine)-platinium (II)” gave an RF [10] of 2.8, an RF [11] of 0.8 and an RF [12] of 1.2.
“trans-Amminedichloro(N-methylcyclohexylamine)-platinium (II) [listing 1 of 2 here]” showed a pIC50 [7] of 6.42, a pIC50 [1] of 6.32 and an LD50 [2] of 71 mg/kg. For the same substance, the pIC50 [8] was 5.44, the pIC50 [3] was 6.11 and the pIC50 [4] was 5.41. It also gave a pIC50 [5] of 5.96 and a pIC50 [9] of 6.34.
Substance “trans-Amminedichloro(N-methylcyclohexylamine)-platinium (II) [listing 2 of 2 here]” has an RF [10] of 7.8, an RF [11] of 0.6 and an RF [12] of 2.8.
Work on “trans-Amminetetrachloro(cyclohexylamine)-platinium (IV)” yielded an RF [10] of 3.4, an RF [11] of 1.3 and an RF [12] of 1.2.
“trans-Amminetetrachloro(pyridine)-platinium (IV) [listing 1 of 2 here]” gave a pIC50 [7] of 5.33, a pIC50 [1] of 5.39 and an LD50 [2] greater than 100 mg/kg. For the same substance, the pIC50 [8] was 5.25, the pIC50 [3] was 5.28 and the pIC50 [4] was 4.84. It also gave a pIC50 [5] of 5.32 and a pIC50 [9] of 5.49.
In the case of “trans-Amminetetrachloro(pyridine)-platinium (IV) [listing 2 of 2 here]”, the RF [10] was 1.7, the RF [11] was 0.8 and the RF [12] was 1.
Substance “trans-Amminetetrachloro(quinuclidine)-platinium (IV)” has an RF [10] of 1.1, an RF [11] of 1 and a Growth delay [13] of 0 days. For the same substance, the RF [12] was 1.
“trans-a,f-Dichloro-b,d-bis(cyclohexylamine)-c,e-dihydroxo-platinium (IV)” gave a Growth delay [14] of 1.8 days, an RF [10] of 4 and an RF [11] of 1.5. It also gave an ED90 [6] of 40 mg/kg and an RF [12] of 1.1.
